# Laboratory results taken from ChEMBL document CHEMBL5550188, “Detection of a Mitochondrial Fragmentation and Integrated Stress Response Using the Cell Painting Assay” (2024).
# Calls of active or inactive are those of the source. No cut-off for these calls is given here.
# Tests used:
# U2OS [1] = test: Induction of integrated stress response in human U2OS cells assessed as increase ATF4 level at 50 uM incubated for 24 hrs by Western blot analysis; assay type: functional, cell-based
# Summary of the method: (§1)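 U-2OS grown to 80% confluence in 6-well plates were treated 24 h at 37 °C versus DMSO. ATF4 was detected by immunoblotting, with vinculin as reference protein.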
# U2OS [2] = test: Effect on HIF1 signaling in human U2OS cells at 30 uM incubated for 24 hrs by pathway over-representation analysis; assay type: functional, cell-based
# Summary of the method: (§2)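 U-2OS seeded at 1 × 10⁶ cells in T75 flasks, treated next day for 24 h at 37 °C versus DMSO. Cells were lysed by freeze–thaw, reduced with TCEP at 55 °C, alkylated with iodoacetamide, acetone-precipitated and trypsin-digested. Peptides were TMT-labelled, split into 10 fractions by high-pH C18, then run on nanoHPLC-MS/MS (orbitrap). Biological triplicates, with pathway over-representation analysis.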
# U2OS [3] = test: Inhibition of cell confluence in human U2OS cells at 10 to 50 uM measured after 48 hrs by PI/caspase-3/7 Green dye based analysis; assay type: functional; settings: dose 10-50 µM
# Summary of the method: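 U-2OS at 5000/well were incubated overnight, then given medium with compound or DMSO plus propidium iodide and CellEvent Caspase-3/7 Green. Cells were imaged hourly for 48 h by live-cell imaging. Phase confluence gave growth; red and green object confluence gave PI-positive cells and caspase-3/7 activity.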
# U2OS [4] = test: Effect on glycolysis in human U2OS cells assessed as increase in ECAR level at 10 to 30 uM of acute treatment by Seahorse analysis; assay type: functional, cell-based; settings: dose 10-30 µM
# Summary of the method: (§3)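 Seahorse XFp Mito Stress Test on U-2OS, 2 × 10⁵ cells per well, seeded overnight. Assay medium was pH 7.4 DMEM with 2 mM GlutaMAX, 1 mM pyruvate and 25 mM glucose. For acute runs, compound was injected after 5 baseline reads, then 10 reads. Otherwise cells were pretreated 24 h. Then oligomycin A, FCCP and rotenone/antimycin A were added. OCR/ECAR were background-subtracted and normalized to the last baseline (100%). Mean ± SD, n = 3.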
# U2OS [5] = test: Induction of integrated stress response in human U2OS cells assessed as increase ATF4 mRNA level at 30 uM incubated for 24 hrs by RT-qPCR analysis; assay type: functional, cell-based
# Summary of the method: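 U-2OS at 1 × 10⁵/well in 6-well plates were grown 24 h to ~80% confluence, then treated 24 h versus DMSO. Total RNA (DNase-treated) was reverse-transcribed and ATF4 measured by SYBR Green qPCR. Expression was calculated by ΔΔCt against GAPDH, with DMSO set to 100%. Mean ± SD, n = 3.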
# U2OS [6] = test: Induction of integrated stress response in human U2OS cells assessed as increase ATF4 level at 30 uM incubated for 24 hrs by Western blot analysis; assay type: functional, cell-based; summary of the method: as §1
# HEK-293T = test: Upregulation of HIF1 level in HEK293T cells transfected with HIF1/luc at 30 uM incubated for 24 hrs by Renilla luciferase base assay; assay type: functional, cell-based; settings: Homo sapiens
# Summary of the method: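 HEK293T were co-transfected (Lipofectamine 2000) with a PGK1-HRE-driven destabilized firefly luciferase reporter and constitutive TK-Renilla. Cells were seeded at 2.5 × 10⁴/well, then treated 24 h the next day, with 100 μM CoCl₂ and 10 μM ML228 as controls. Dual-Glo readout: firefly was normalized to Renilla and expressed as fold induction over DMSO.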
# U2OS [7] = test: Effect on mitochondrial dysfunction in human U2OS cells at 30 uM incubated for 24 hrs by pathway over-representation analysis; assay type: functional, cell-based; summary of the method: as §2
# U2OS [8] = test: Induction of mitochondrial fragmentation in human U2OS cells assessed as puncta-like staining at 30 uM incubated for 20 hrs by Mito Tracker Deep Red dye based CPA assay; assay type: functional, cell-based
# Summary of the method: (§4)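 Cell Painting: U-2OS were seeded at 1600 cells/well, then dosed 4 h later for 20 h at 37 °C against a matched-% DMSO control. Live cells were stained 30 min with 100 nM MitoTracker Deep Red, then fixed in 3.7% formaldehyde and permeabilized with 0.1% Triton X-100. They were co-stained with phalloidin, concanavalin A, Hoechst, WGA and SYTO 14. Imaging was high-content, run as triplicate plates; features are Z-scores versus DMSO median/MAD.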
# U2OS [9] = test: Effect on glycolysis in human U2OS cells assessed as increase in ECAR level at highest concentration measured after 24 hrs by Seahorse analysis; assay type: functional, cell-based; summary of the method: as §3
# U2OS [10] = test: Effect on mitochondrial respiration in human U2OS cells assessed as suppression of OCR level at 10 to 30 uM of acute treatment by Seahorse analysis; assay type: functional, cell-based; settings: dose 10-30 µM; summary of the method: as §3
# U2OS [11] = test: Induction of oxidative stress in human U2OS cells assessed as increase in mitochondrial superoxide level at 30 uM incubated for 1 hr by MitoSox Red staining based analysis; assay type: functional, cell-based
# Summary of the method: (§5)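 U-2OS at 15,000/well were preloaded 30 min with 5 μM MitoSOX Red plus Hoechst in plain DMEM. They were then treated 60 min in complete DMEM, fixed in 0.5% paraformaldehyde, and imaged at 10×. Integrated MitoSOX intensity per cell was normalized to DMSO (0%) and 10 μM CDNB (100%). Mean ± SD, n = 3.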
# U2OS [12] = test: Effect on mitochondrial respiration in human U2OS cells assessed as suppression of OCR level at 10 to 30 uM measured after 24 hrs by Seahorse analysis; assay type: functional, cell-based; settings: dose 10-30 µM; summary of the method: as §3
# U2OS [13] = test: Effect on mitochondrial membrane potential in human U2OS cells at 30 uM incubated for 24 hrs by TRME staining based analysis; assay type: functional, cell-based
# Summary of the method: (§6)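 U-2OS (5 × 10³/well) were treated 24 h, then given 20 μM FCCP or 0.5% DMSO controls for 10 min. Cells were stained 30 min at 37 °C with 1 μM TMRE plus Hoechst-33342 in complete DMEM, washed, and imaged live in 0.2% BSA/PBS at 10× (TMRE ex/em 549/575 nm).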
# U2OS [14] = test: Effect on oxidative phosphorylation in human U2OS cells at 30 uM incubated for 24 hrs by pathway over-representation analysis; assay type: functional, cell-based; summary of the method: as §2
# U2OS [15] = test: Induction of oxidative stress in human U2OS cells assessed as increase in mitochondrial superoxide level at 10 uM incubated for 1 hr by MitoSox Red staining based analysis; assay type: functional, cell-based; summary of the method: as §5
# U2OS [16] = test: Effect on HIF1 signaling in human U2OS cells incubated for 24 hrs by pathway over-representation analysis; assay type: functional, cell-based; summary of the method: as §2
# U2OS [17] = test: Induction of mitochondrial fragmentation in human U2OS cells assessed as puncta-like staining at 10 uM incubated for 20 hrs by Mito Tracker Deep Red dye based CPA assay; assay type: functional, cell-based; summary of the method: as §4
# U2OS [18] = test: Effect on mitochondrial membrane potential in human U2OS cells at 10 uM incubated for 24 hrs by TRME staining based analysis; assay type: functional, cell-based; summary of the method: as §6
# U2OS [19] = test: Upregulation of SLC2A1 expression in human U2OS cells at 10 to 30 uM incubated for 24 hrs by proteome profiling based analysis; assay type: functional, cell-based; settings: dose 10-30 µM; summary of the method: as §2
# U2OS [20] = test: Upregulation of EGLN1 expression in human U2OS cells at 10 to 30 uM incubated for 24 hrs by proteome profiling based analysis; assay type: functional, cell-based; settings: dose 10-30 µM; summary of the method: as §2
# U2OS [21] = test: Downregulation of MRPs level in human U2OS cells at 30 uM incubated for 24 hrs by proteome profiling based analysis; assay type: functional, cell-based; summary of the method: as §2
# U2OS [22] = test: Effect on glucose metabolism in human U2OS cells at 30 uM incubated for 24 hrs by pathway over-representation analysis; assay type: functional, cell-based; summary of the method: as §2
# U2OS [23] = test: Effect on mitochondrial respiration in human U2OS cells assessed as suppression of OCR level at 30 uM measured after 24 hrs by Seahorse analysis relative to control; assay type: functional; summary of the method: as §3
# U2OS [24] = test: Effect on mitochondrial morphology in human U2OS cells at high concentration incubated for 20 hrs by Mito Tracker Deep Red dye based CPA assay; assay type: functional, cell-based; summary of the method: as §4
# U2OS [25] = test: Downregulation of […] level in human U2OS cells at 10 to 30 uM incubated for 24 hrs by proteome profiling based analysis; assay type: functional, cell-based; settings: dose 10-30 µM; summary of the method: as §2
# U2OS [26] = test: Effect on glycolysis in human U2OS cells at 30 uM incubated for 24 hrs by pathway over-representation analysis; assay type: functional, cell-based; summary of the method: as §2
# U2OS [27] = test: Induction of mitochondrial fragmentation in human U2OS cells assessed as puncta-like staining at 30 to 50 uM incubated for 20 hrs by Mito Tracker Deep Red dye based CPA assay; assay type: functional, cell-based; settings: dose 30-50 µM; summary of the method: as §4
# U2OS [28] = test: Induction of mitochondrial network fragmentation in human U2OS cells incubated for […] by CellLight Mitochondria-GFP assay; assay type: functional, cell-based; settings: dose 30.0 µM
# Summary of the method: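 U-2OS were transduced with CellLight Mitochondria-GFP BacMam 2.0 one day before treatment. 3000 cells/well were seeded in chamber slides. After compound addition, live cells were imaged by confocal microscopy (488/555 nm) continuously over 24 h at 37 °C, 5% CO₂.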
# U2OS [29] = test: Effect on EIF2 level in human U2OS cells at 30 uM incubated for 24 hrs by proteome profiling based analysis; assay type: functional, cell-based; summary of the method: as §2
# U2OS [30] = test: Upregulation of HMOX1 expression in human U2OS cells at 30 uM incubated for 24 hrs by proteome profiling based analysis; assay type: functional, cell-based; summary of the method: as §2
# U2OS [31] = test: Upregulation of HK2 expression in human U2OS cells at 10 to 30 uM incubated for 24 hrs by proteome profiling based analysis; assay type: functional, cell-based; settings: dose 10-30 µM; summary of the method: as §2
# U2OS [32] = test: Effect on mitochondrial respiration in human U2OS cells assessed as suppression of OCR level measured after 24 hrs by Seahorse analysis; assay type: functional, cell-based; summary of the method: as §3
SMILES,Activity (U2OS [2]),inhibition (U2OS [3]),Activity (U2OS [4]),Activity (U2OS [5]),Activity (U2OS [6]),Activity (HEK-293T),Activity (U2OS [7]),Activity (U2OS [9]),Activity (U2OS [10]),Activity (U2OS [11]),Activity (U2OS [12]),Activity (U2OS [13]),Activity (U2OS [14]),other results
CC(=O)N(O)CCCCCNC(=O)CCC(=O)N(O)CCCCCNC(=O)CCC(=O)N(O)CCCCCN,–,–,–,–,–,–,–,–,–,–,–,–,–,Activity (U2OS [1]): inactive
Cc1cccc(-c2[nH]c(C(C)(C)C)nc2-c2ccc3nccnc3c2)n1,inactive,inactive,inactive,Active,Active,Active,Active,Active,inactive,Active,Active,inactive,Active,Activity (U2OS [8]): Active
COc1cc(OC)c2c(c1Cl)OC1(CCC3(CC1C)OCCc1c3c3cc(C)ccc3n1Cc1ccccc1)C2=O (centres undefined),–,inactive,inactive,Active,Active,–,Active,Active,inactive,–,Active,–,Active,Activity (U2OS [15]): Active; Activity (U2OS [16]): inactive; Activity (U2OS [17]): Active; Activity (U2OS [18]): inactive
Cc1cc(C2CCCCC2)n(O)c(=O)c1 [CICLOPIROX],Active,inactive,inactive,Active,Active,Active,Active,Active,inactive,Active,–,inactive,Active,Activity (U2OS [19]): Active; Activity (U2OS [20]): Active; Activity (U2OS [21]): Active; Activity (U2OS [22]): Active; Activity (U2OS [23]): ~100%; Activity (U2OS [24]): Active; Activity (U2OS [25]): Active; Activity (U2OS [26]): Active; Activity (U2OS [27]): Active; Activity (U2OS [28]): Dose-Dependent Effect; Activity (U2OS [29]): Active; Activity (U2OS [30]): Active; Activity (U2OS [31]): Active; Activity (U2OS [32]): Dose-Dependent Effect
